Compound activity deposited in PubChem by The Scripps Research Institute Molecular Screening Center.
IDE inh – inhibits human insulin-degrading enzyme in HEK cells; 320,000 compounds, 0.41% hits; FAbetaB cleavage, fluorescence polarization; inhibition, % at 5.59 µM; P14735;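 active = percent inhibition above the average of all tested compounds plus 3 SD, set per screening campaign, cut at about 16% in these data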;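 also: IDE supplied by intact live HEK cells; FP after avidin binding of uncleaved biotin substrate so inhibition keeps polarization high; 0% = DMSO wells and 100% = 60 µM reference IDE inhibitor Ii1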
Target sequence (P14735 whole entry, looked up): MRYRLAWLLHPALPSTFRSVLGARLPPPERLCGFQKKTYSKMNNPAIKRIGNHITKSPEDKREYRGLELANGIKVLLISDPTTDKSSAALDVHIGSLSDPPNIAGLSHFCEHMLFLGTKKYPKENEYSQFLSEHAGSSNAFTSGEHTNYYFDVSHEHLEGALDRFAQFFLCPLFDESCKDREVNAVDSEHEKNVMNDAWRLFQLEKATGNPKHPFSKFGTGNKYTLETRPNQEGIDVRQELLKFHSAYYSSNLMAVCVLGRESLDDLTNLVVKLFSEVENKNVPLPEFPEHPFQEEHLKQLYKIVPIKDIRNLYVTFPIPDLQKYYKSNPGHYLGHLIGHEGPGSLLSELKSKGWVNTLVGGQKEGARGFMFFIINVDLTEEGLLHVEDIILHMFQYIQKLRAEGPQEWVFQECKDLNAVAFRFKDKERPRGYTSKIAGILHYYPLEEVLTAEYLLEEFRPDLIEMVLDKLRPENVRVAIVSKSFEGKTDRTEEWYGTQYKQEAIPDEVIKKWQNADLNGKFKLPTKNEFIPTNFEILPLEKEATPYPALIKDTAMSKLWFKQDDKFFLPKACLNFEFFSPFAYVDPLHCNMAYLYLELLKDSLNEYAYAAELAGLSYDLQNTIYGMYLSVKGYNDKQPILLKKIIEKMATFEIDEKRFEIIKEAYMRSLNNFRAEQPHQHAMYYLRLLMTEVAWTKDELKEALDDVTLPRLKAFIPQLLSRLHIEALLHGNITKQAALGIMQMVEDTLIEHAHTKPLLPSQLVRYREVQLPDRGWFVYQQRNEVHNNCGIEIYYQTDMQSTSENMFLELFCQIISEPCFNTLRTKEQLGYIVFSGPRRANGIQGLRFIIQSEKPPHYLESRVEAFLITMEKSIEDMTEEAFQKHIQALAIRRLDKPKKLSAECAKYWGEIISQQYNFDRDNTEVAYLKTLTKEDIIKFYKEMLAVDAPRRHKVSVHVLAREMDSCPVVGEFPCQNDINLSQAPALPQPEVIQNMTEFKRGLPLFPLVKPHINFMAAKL
TPT1 inhibitor – inhibitors of Candida albicans tRNA 2'-phosphotransferase TPT1. 300,000 compounds, 0.81% hits. inhibition, % at 5 µM. AID 1962. recombinant caTPT1, FP RNA substrate dephosphorylation;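 active = inhibition above the mean of all tested compounds plus 3 SD, set per screening campaign, cut at about 24% in these data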;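 also: plate controls were DMSO alone for no effect and ferristatin control at 100 nM for full effect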
proCasp7 act – counter-screen for procaspase-3 activators: activators of human procaspase-7; P55210; recombinant procaspase-7, Ac-DEVD-pNA absorbance 405 nm; D23A/D198A/D206A triple mutant, cannot self-cleave; scale: DMSO 0, 5 µM enzyme 100; activation, % at 8.5 µM; 330,000 compounds, 0.093% hits;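 active = percent activation above the screen-wide mean plus 3 SD, cut at about 25% in these data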
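Replicates: singlicate. Assay system: Procaspase-7 triple mutant (PC-7 D3A). Signal: 405 nm absorbance of p-nitroaniline. Times: 1 h preincubation, 2 h reaction. Buffer or medium: Zinc-free HEPES pH 7.4 with 300 mM NaCl, 0.01% Triton X-100. Also added: DEVD-pNA substrate. Benchmarks: DMSO wells as 0%, DMSO with 5 µM added PC-7 as 100%.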
proCasp3 act – activates human procaspase-3 | P42574 | recombinant procaspase-3 D3A, Ac-DEVD-pNA absorbance 405 nm | activation, % at 8.5 µM | 330,000 compounds, 0.11% hits | AID 463141;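 active = activation above the mean of all tested compounds plus 3 SD, cut at about 21% in these data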;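 also: 0% = DMSO alone and 100% = DMSO wells spiked with extra 5 µM PC-3 D3A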
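assay system = Procaspase-3 D3A mutant | signal = absorbance at 405 nm, 0 and 120 min | times = 1 h preincubation plus 2 h reaction at 25 °C | repeats = single replicate | read-out = % activation between DMSO and enzyme-spiked controls | medium = Zinc-free HEPES saline buffer with Triton X-100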
IDE cell activ – IDE (human) activation, cell-based. P14735. HEK cells, FAbeta-B cleavage, fluorescence polarization; 0% vehicle, 100% cell-free pure enzyme wells. activation, % at 5.96 µM. 340,000 compounds, 0.073% hits. AID 493087;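 active = activation above the mean of all tested compounds plus 3 SD, set per screening campaign, cut at about 17% in these data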
caTPT1 confirm – confirmation of Candida albicans TPT1 inhibitors | shares compounds with TPT1 inhibitor | recombinant caTPT1, fluorescence polarization, RNase T1 coupled | inhibition, % at 5 µM | 2,400 compounds, 74% hits | AID 2149;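 active = inhibition above the primary screen limit, the mean inhibition of all tested compounds plus 3 SD, cut at about 25% in these data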
RNase T1 counter – counter-screen for TPT1 inhibitors: inhibitors of Aspergillus oryzae RNase T1. shares compounds with TPT1 inhibitor. RNase T1 cleavage, fluorescence polarization, 1536-well. inhibition, % at 5 µM. 2,400 compounds, 83% hits. AID 2153;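 active = inhibition above the solvent-only control well mean plus 3 SD, limit set per screening run, cut at about 23% in these data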;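 also: plate controls were DMSO wells with enzyme for no effect and wells without RNase T1 for full effect; inhibitors block cleavage so intact labeled substrate keeps polarization high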
The depositor's hits bear a star; . = no result given. Shown are actives, neighbours in structure and some others; about 1.2% of the full set was active somewhere.

SMILES	IDE inh	TPT1 inhibitor	proCasp7 act	proCasp3 act	IDE cell activ	caTPT1 confirm	RNase T1 counter
CC(C)N1CCN(Cc2c[nH]c3ccccc23)CC1CCO (stereo not given)	.	.	.	.	6.0	.	.
O=C1NC(=O)N(Cc2ccc(F)cc2)C(=O)/C1=C/c1cccs1	2.2	11.7	-25.4	-10.8	-2.2	.	.
C=CCn1c(O)c(C=Nc2c(C)n(C)n(-c3ccccc3)c2=O)c(=O)[nH]c1=O	3.7	38.3*	6.1	8.8	1.2	17.5	23.8*
CN1CCN(CCOC2c3ccccc3CSc3ccc(Cl)cc32)CC1 (stereo not given)	-0.2	55.4*	12.8	-4.8	0.8	3.2	8.6
Cc1ccc(/C=C2\C(=O)NC(=O)N(CCc3ccc(F)cc3)C2=O)o1	9.0	20.0	-17.6	-0.6	1.1	.	.
CSc1ncc(/C=C2/C(=O)NC(=O)N(C3CCCCC3)C2=O)cn1	-0.5	31.5*	-18.0	-19.1	4.4	31.6*	42.7*
Cn1c(O)c(/C=N/NC(=O)c2ccncc2)c(=O)[nH]c1=S	-5.4	-3.7	-8.9	-8.0	.	.	.
COc1ccc(C2SCC(=O)Nc3c2c(C)nn3C2CCOC(C)(C)C2)cc1OC (stereo not given)	0.9	26.8*	3.1	0.2	0.5	17.9	24.7*
O=C(O)Cn1cc(/C=C2\C(=O)NC(=O)N(c3ccc(Cl)cc3)C2=O)c2ccccc21	5.9	39.5*	-3.2	-5.1	-4.9	41.9*	52.9*
CCS(=O)(=O)NCc1nnc2n1-c1ccc(Cl)cc1C(c1ccccc1)=NC2	-0.8	2.0	8.3	4.3	-5.1	.	.
Cc1cc(/C=C2\C(=O)NC(=O)N(Cc3ccccc3)C2=O)c(C)n1-c1ccc(Cl)c(C(=O)O)c1	8.8	16.1	-15.7	-4.7	0.5	.	.
O=C(Nc1ccc(Br)cc1)c1nn(C23CC4CC(CC(C4)C2)C3)cc1Br	2.7	0.8	-2.9	-0.1	3.2	.	.
COC(=O)C1=C(c2ccc(F)cc2F)C[C@@H]2CC[C@H]1N2C(=O)NCCCOC(C)C	-1.2	.	9.7	7.4	2.7	.	.
C=CCN1C(=O)/C(=C\c2ccc(N3CCOCC3)o2)C(=O)NC1=S	12.4	107.9*	-4.3	-4.4	-16.5	120.3*	123.6*
C=CCn1cc(C=C2C(=O)NC(=O)NC2=O)c2ccccc21	4.8	24.9*	-20.7	-13.9	-0.8	40.5*	52.3*
OC(CN1CCCCC1)c1c[nH]c2ccccc12 (stereo not given)	4.3	0.3	0.1	6.5	5.2	.	.
CN(C)CC1CSCCC1(O)c1ccccc1 (stereo not given)	-2.4	-2.6	12.9	1.6	0.0	.	.
CCCCN1C(=O)NC(=O)/C(=C/c2cnc(SC)nc2)C1=O	4.1	8.2	-16.6	-13.8	4.3	.	.
COc1cc2cc(C(=O)N3CC(COS(C)(=O)=O)c4ccc(O)cc43)[nH]c2c(OC)c1OC (stereo not given)	.	.	.	.	-2.0	.	.
CC1=Nc2ccccc2/C1=C/c1c(O)[nH]c(=O)[nH]c1=O	4.3	3.2	-18.1	-7.4	4.2	.	.
CN1C(=O)/C(=C/c2ccc(Cl)s2)C(=O)NC1=S	3.8	8.1	-7.1	-4.3	-12.1	.	.
O=C1NC(=O)N(Cc2ccc(F)cc2)C(=O)/C1=C\c1ccoc1	17.3*	163.4*	-8.3	-4.0	-35.3	67.2*	80.5*
CCOC(=O)c1c(/N=C/c2c(O)n(-c3ccccc3F)c(=S)[nH]c2=O)sc2c1CCCC2	-1.1	38.5*	-20.7	-15.0	-2.7	86.5*	95.7*
O=c1[nH]c(O)c(/C=C2/C=CC(c3cc(Cl)ccc3Cl)=N2)c(=O)[nH]1	8.8	93.5*	-3.8	-8.9	-45.6	108.3*	103.4*
Cc1ccc(/C=C2/C(=O)NC(=O)N(Cc3ccc(F)cc3)C2=O)o1	-0.7	34.6*	-13.5	-10.1	.	18.4	25.5*
SMILES	IDE inh	TPT1 inhibitor	proCasp7 act	proCasp3 act	IDE cell activ	caTPT1 confirm	RNase T1 counter
COC(=O)c1ccccc1N=Cc1c(O)[nH]c(=O)[nH]c1=O	-5.0	0.2	-12.8	10.9	-1.0	.	.
COC(=O)C1=C(c2cc3ccccc3o2)C[C@@H]2CC[C@H]1N2C(=O)NCCCOC(C)C	10.6	0.3	0.5	5.2	-2.3	.	.
CN(C)c1ccc(/C=C2\C(=O)NC(=O)N(Cc3ccc(F)cc3)C2=O)cc1	-2.4	28.9*	-16.8	-15.1	5.2	47.7*	67.9*
NC(=O)c1ccc(N=Cc2c(O)n(Cc3ccco3)c(=O)[nH]c2=O)cc1	2.7	15.6	-10.6	-4.7	-0.5	.	.
CCOP(=O)(OCC)C(NC(=O)c1ccc(Cl)cc1)=C(Cl)Cl	2.3	49.3*	-10.2	-0.5	0.2	-0.2	4.9
Nc1c([N+](=O)[O-])cc(F)c(N2CCNCC2)c1Br	-0.2	26.7*	0.5	2.3	-4.7	9.1	9.8
CCN(CC)c1ccc(N=Cc2c(O)n(-c3cc(OC)ccc3OC)c(=O)[nH]c2=O)cc1	2.3	92.8*	-34.0	-15.4	-7.1	76.2*	87.5*
CN(C)c1ccc(/C=C/[N+](=O)[O-])cc1	9.3	51.0*	-7.5	3.1	-17.6	72.8*	89.8*
Cc1ccc(-n2c(O)c(/C=N/NC(=O)c3ccncc3)c(=O)[nH]c2=O)cc1	6.5	30.0*	-14.8	-9.0	0.2	46.8*	56.4*
Clc1ccc(COC(Cn2ccnc2)c2ccc(Cl)cc2Cl)cc1 (stereo not given)	9.2	-3.9	2.0	1.1	-6.0	.	.
CN1C(=O)/C(=C\c2ccc(N3CCCCC3)o2)C(=O)NC1=S	8.7	113.0*	-2.5	1.6	-14.1	141.6*	135.5*
O=C1Nc2ccc(Br)cc2C(c2ccc(Cl)cc2)=NC1O (stereo not given)	.	.	.	.	2.2	.	.
O=c1[nH]c(=O)n(Cc2ccco2)c(O)c1/C=N/N1CCCCCC1	-3.7	0.3	-11.1	-3.5	4.9	.	.
Cc1cc(/C=C2\C(=O)NC(=O)N(c3ccc(Cl)cc3)C2=O)c(C)n1-c1sc2c(c1C#N)CCCC2	4.0	45.8*	-28.0	-10.5	-3.4	18.6	27.5*
Cc1cccc(N2C(=O)/C(=C/c3ccc(CN(CCC#N)S(C)(=O)=O)o3)C(=O)NC2=S)c1	1.4	33.7*	-11.7	-16.6	4.4	21.5	28.9*
CC(C)C12CN3CC(C(C)C)(CN(C1)C3c1cccnc1)C2=O (stereo not given)	1.6	0.1	2.2	3.1	1.8	.	.
CSc1ncc(/C=C2/C(=O)NC(=O)N(C)C2=O)cn1	-2.0	8.2	-17.9	-4.2	3.0	.	.
COc1ccc(CC2(CCc3ccncc3)C(=O)NC(=O)NC2=O)cc1	6.0	0.7	9.8	0.2	5.0	.	.
C/C(=C\c1ccc(N(C)C)cc1)[N+](=O)[O-]	3.3	10.8	-14.7	-4.8	-10.0	.	.
